# Only some compounds are listed: those with a hit (about 1.8% of all), similar ones and a draw of the others.
# HTRA1 inhibitor: HTRA1 serine protease inhibitors, primary screen, biochemical, fluorescence polarization, HTS; inhibition, % at 5.96 µM; recombinant HTRA1, FP-rhodamine activity-based probe; AID 504803, 2011; 340,000 tested, 0.5% active; in the data active = inhibition above about 36%;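 also: 0% = enzyme with DMSO and 100% = wells lacking enzyme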
# DDE Tn7 FP inh: inhibitors of Tn7 peptide binding to fibrin DD(E), primary screen, biochemical, fluorescence polarization, human fibrin, Tn7 probe | Fibrinogen beta chain (Homo sapiens), P02675 | inhibition, % at 8.3 µM | 370,000 tested, 0.13% active | FP displacement of FITC-Tn7 peptide from fibrin DD(E); 0% = median of compound wells per plate;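 active = inhibition above the mean of compounds falling within the control limits plus 3 SD of them, cut at about 14% in these data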;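 also: 0% = plate median of compound wells and 100% = 10 µM Aha-Tn7 peptide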
#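 Assay system: human fibrin DD(E). Input: DD(E) 2 µM final. Medium: Tris buffer with calcium and detergent, pH 7.8. Compound dosing: single point at 8.3 µM. Timing: 10 min plus 3 h, room temperature. Technique: fluorescence polarization of the labelled Tn7 tracer. Read-out: percent inhibition. Replicates: singlicate testing.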
# ABHD4 inh: ABHD4 inhibitors, primary screen, biochemical, fluorescence polarization, mouse; (Lyso)-N-acylphosphatidylethanolamine lipase (Mus musculus), Q8VD66; purified mABHD4, FP-Rh probe fluorescence polarization; inhibition, % at 8.92 µM; 370,000 tested, 0.54% active; AID 720543, 2013;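 active = inhibition exceeding the mean over every tested compound plus 3 SD, cut at about 30% in these data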;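 also: 0% = plate median of compound wells and 100% = S159A mutant with DMSO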
# Target sequence (Q8VD66 whole entry, looked up): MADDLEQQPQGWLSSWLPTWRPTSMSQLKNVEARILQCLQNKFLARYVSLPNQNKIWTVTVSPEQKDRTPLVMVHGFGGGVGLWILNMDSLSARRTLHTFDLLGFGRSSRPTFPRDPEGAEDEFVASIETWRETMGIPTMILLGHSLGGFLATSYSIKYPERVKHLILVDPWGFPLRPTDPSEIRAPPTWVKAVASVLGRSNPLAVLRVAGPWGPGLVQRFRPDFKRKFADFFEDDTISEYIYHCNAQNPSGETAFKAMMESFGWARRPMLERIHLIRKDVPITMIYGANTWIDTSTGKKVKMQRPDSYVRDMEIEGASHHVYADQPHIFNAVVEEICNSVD
#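 Test system: mouse ABHD4 enzyme, wild type. Reagent: FP-Rh fluorescent activity-based probe, added after compound pre-incubation. Timing: pre-incubation 45 min, probe exposure 60 min, at 25 °C. Technique: FP readout, ex 525 nm / em 598 nm. Benchmarks: high control S159A mutant with DMSO, low control median of compound wells.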
# SIAE inh: human SIAE inhibitors, primary screen, biochemical, fluorescence polarization, FP-Rh probe, 1536-well HTS; 370,000 tested, 0.69% active; inhibition, % at 9.66 µM; SIAE FP-Rh probe binding; Sialate O-acetylesterase (Homo sapiens), Q9HAT2; AID 1053197, 2014;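 active = inhibition above a cutoff: mean of compounds within the control limits plus 3 SD of those, cut at about 17% in these data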;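 also: 0% = plate median of compound wells and 100% = probe without SIAE protein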
# Tn6 DDE FP: inhibitors of Tn6 peptide binding to fibrin DD(E), primary screen, biochemical, fluorescence polarization, human fibrin, Tn6 probe | Fibrin DD(E) TRITC-Tn6 fluorescence polarization displacement | Fibrinogen beta chain (Homo sapiens), P02675 | AID 720509, 2013 | inhibition, % at 8.3 µM | 370,000 tested, 0.21% active;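 active = inhibition above a per-campaign cutoff: mean of compounds within control limits plus 3 SD, cut at about 15% in these data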;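 also: 0% = median of all compound wells on the plate and 100% = blocking peptide control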
# TCR CD3 inh: inhibitors of human TCR-CD3 interaction, primary screen, biochemical, fluorescence, TAMRA-labeled TCR probe; inhibition, % at 9.4 µM; 360,000 tested, 0.37% active; AID 651800, 2012; T-cell receptor (TCR); in the data active = inhibition above about 19%;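 also: recombinant mutant TCR 2C K166C tagged with TAMRA read by polarization; 0% = receptor in buffer alone and 100% = receptor with positive control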
# * marks the source's active call; other numbers are inactive results; . = not tested or not shown.
SMILES,HTRA1 inhibitor,DDE Tn7 FP inh,ABHD4 inh,SIAE inh,Tn6 DDE FP,TCR CD3 inh
Nc1nc(N)c2cc(Sc3ccc(Cl)cc3)ccc2n1,-12.4,9.8,20.9,7.0,3.8,-1.4
COC(=O)CCC(=O)OC1(C)C(=O)C2=CN(CCc3ccccn3)C(c3ccc(OC)cc3)=CC2=C(Br)C1=O (stereo not drawn),37.5*,.,.,.,.,.
COc1ccc2nc(C)cc(N/N=C/c3ccccc3)c2c1,-23.3,.,.,.,.,.
Cc1sc2nc(SCC(=O)N(C)c3ccccc3)n(C)c(=O)c2c1C,-9.5,-3.8,4.5,10.1,-5.5,-5.1
O=c1cc(-c2ccc(O)c(O)c2)oc2cc(O[C@@H]3O[C@H](CO)[C@@H](O)[C@H](O)[C@H]3O)cc(O)c12,59.9*,.,.,.,.,.
CCCCc1c(-c2ccccc2OC)ncn1Cc1ccc(OC)c(Cl)c1,.,-5.2,-11.7,-3.1,-7.4,-5.4
CS(=O)(=O)Nc1ccc(C(=O)NCCc2ccccc2)cc1,5.3,1.9,7.1,19.1*,1.2,0.8
COc1ccc(NC2=CC(=O)CC(c3ccccc3)C2)c(OC)c1 (stereo not drawn),-5.7,1.8,18.4,8.4,-0.7,1.1
CNC(=O)c1ccc(-c2sc3nc(N4CCOCC4)c4c(c3c2N)CC(C)(C)OC4)o1,1.7,1.8,6.1,3.6,-2.5,1.0
CCc1ccccc1NC(=O)c1ccc2c(O)c(S(=O)(=O)c3ccc(OC)cc3)c(=O)[nH]c2c1,2.8,-5.9,-1.7,-0.7,0.8,-7.0
CCNC(=S)Nc1ccc(OCc2nc3ccccc3s2)cc1,-11.4,6.2,-2.9,-2.4,6.9,0.0
O=C1C(Cl)=C(NS(=O)(=O)c2ccc([N+](=O)[O-])cc2)C(=O)c2ccccc21,13.0,-3.2,30.4*,12.9,6.8,5.8
O=C(NNS(=O)(=O)c1ccc([N+](=O)[O-])cc1)c1ccccc1,0.2,5.2,-1.8,5.1,-3.6,5.4
O=C(CSc1nnc(-c2cccs2)o1)c1ccc2c(c1)OCO2,.,-0.7,2.8,7.8,-11.1,.
Nc1cc(C(=O)O)c(N)c2c1C(=O)c1ccccc1C2=O,82.0*,.,.,.,.,.
O=C1NC(=S)S/C1=C\c1cc(Cl)cc(Cl)c1O,-51.2,-12.4,-167.2,-70.7,25.4*,-55.4
O=C(Nc1cccc(C(F)(F)F)c1)c1ccc2nc(-c3ccco3)c(-c3ccco3)nc2c1,67.1*,-6.3,8.6,-1.9,-5.3,-6.8
Nc1ccn([C@@H]2O[C@H](C(=O)N3CCCN(Cc4ccccc4F)CC3)[C@@H](O)[C@H]2O)c(=O)n1,.,-6.5,-0.6,5.0,1.0,3.3
COc1ccc2[nH]c3c(N4CCc5ccccc5C4)ncnc3c2c1,-4.8,-8.9,35.8*,16.6,-10.5,5.4
NN=C1c2ccccc2C(=O)C1C(=O)C(c1ccccc1)c1ccccc1 (stereo not drawn),-40.0,-4.2,-108.8,-60.3,18.8*,13.6
Cc1ccc(C2C3CN(C(C)C)CC=C3C(C#N)=C(N)C2(C#N)C#N)cc1 (stereo not drawn),2.7,6.5,33.9*,0.7,13.4,8.5
Cc1sc2nc(CSCC(=O)N(CCC#N)c3ccccc3)[nH]c(=O)c2c1C,-3.7,4.5,6.0,-2.3,5.6,20.2*
O=C(Nc1ccc(N2CCCCC2)cc1)c1ccccc1,-11.5,9.1,0.1,-2.4,-7.3,7.2
CN1CCN(c2cc(N3CCN(C(=O)c4ccco4)CC3)c3c4c(onc24)-c2ccccc2C3=O)CC1,63.1*,.,.,.,.,.
Cc1cc(C(=O)N/N=C/c2ccco2)c2ccccc2n1,2.7,0.7,7.5,2.3,1.7,-0.1
SMILES,HTRA1 inhibitor,DDE Tn7 FP inh,ABHD4 inh,SIAE inh,Tn6 DDE FP,TCR CD3 inh
COc1cc(-c2nnc(-c3cccs3)o2)cc(OC)c1OC,-2.9,2.2,-5.2,17.6*,3.1,-3.6
O=C(O)C(Cc1ccccc1)N1C(=O)C2C3CCC(C3)C2C1=O (stereo not drawn),12.2,-3.7,5.7,3.9,1.2,-8.1
CC1CC(=O)c2c(cc3c(-c4c(O)cc(O)c5c(O)c6c(cc45)OC(C)CC6=O)c(O)cc(O)c3c2O)O1 (stereo not drawn),78.4*,.,.,.,.,.
CCCCOC(=O)c1ccc(NC(=O)Nc2ccc(OC)c(OC)c2)cc1,-2.5,3.4,13.3,20.2*,-2.4,8.7
CCN(CC)c1ccc2nc3c4ccccc4c(=O)cc-3oc2c1,.,5.3,-136.5,-131.1,105.1*,-27.1
CCOC(=O)Cc1cc(=O)n(-c2nc3ccccc3s2)[nH]1,49.1*,-6.1,4.4,9.8,-13.0,15.6
COC(=O)[C@]12C[C@H](CC(=O)N3CCN(C(=O)c4ccco4)CC3)C(=O)N(Cc3ccc(Cl)cc3Cl)C1=C[C@H](C(C)C)O[C@@H]2C1CC1,.,-0.4,1.2,5.5,3.3,.
O=C1C=C(O)c2cccc(O)c2C1=O,21.8,3.0,40.6*,12.5,-3.1,5.4
O=C(NCCc1ccccc1)C(c1cccs1)N(C(=O)c1csnn1)C1CC1 (stereo not drawn),-5.4,-1.4,-0.2,17.6*,-2.2,5.7
O=C(CCCc1c[nH]c2ccccc12)N1CCN(c2ccc(N3CCOCC3)nn2)CC1,8.9,6.0,5.0,18.8*,-2.0,5.8
C=CCNC(=O)C1CC(=O)N(c2ccc(OCC(=O)Nc3ccccc3)cc2)C1 (stereo not drawn),-10.1,3.5,5.4,18.4*,-4.9,4.3
CCOc1ccc(N=Cc2ccc([N+](=O)[O-])cc2)c(O)c1,31.4,-1.3,35.4*,3.0,13.0,6.7
c1ccc(CNc2c3ccccc3nc3ccccc23)cc1,0.6,1.2,-6.7,-3.0,0.2,-3.2
Cc1occc1-c1nnc(SCC(=O)N2CCCCC2C)o1 (stereo not drawn),1.8,4.1,0.9,-5.2,-3.7,-3.7
C[C@]12CC[C@@H]3c4ccc(O[C@@H]5O[C@H](C(=O)O)[C@@H](O)[C@H](O)[C@H]5O)cc4CC[C@H]3[C@@H]1C[C@@H](O)[C@@H]2O,8.3,-3.8,1.7,5.1,-4.1,4.3
CCN(CC)c1nc2c(c(=O)[nH]c(=O)n2C)n1Cc1ccccc1,3.5,7.4,0.5,0.3,4.7,7.8
O=C1CCCN1c1ccc(S(=O)(=O)N2CCCCC2)cc1[N+](=O)[O-],2.7,-3.2,3.2,-5.9,1.2,0.0
CN(Cc1ccccc1)Cc1c(O)ccc2ccccc12,0.6,-1.7,9.4,5.3,-4.0,9.0
COCCN(C(=O)c1ccc(-c2ccc(Cl)cc2)o1)c1c(N)n(CC(C)C)c(=O)[nH]c1=O,-6.6,-0.4,1.5,-0.2,-2.7,-1.9
CCOc1ccc(N)cc1OC,16.9,-0.3,13.3,24.0*,-1.6,-2.8

# Bioassay records from PubChem BioAssay.
